Test results reported in ChEMBL document CHEMBL1138787, “Synthesis and evaluation of nitrofuranylamides as novel antituberculosis agents” (J Med Chem, 2004).

How the values were obtained:
[1] = system: Mycobacterium tuberculosis; test: Activity against Mycobacterium tuberculosis H37Ra; type: functional
In short: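 Microbroth dilution in microtiter plates. H37Ra grown in Middlebrook 7H9 to OD650 0.4-0.6, then diluted to OD650 0.01. 100 µL of cells added to serial compound dilutions and incubated 37 °C for 8 days, growth read visually. MIC90 taken as wells with >90% growth inhibition; isoniazid positive control on every plate.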

[2] = system: Mycobacterium tuberculosis; test: Viable Mycobacterium tuberculosis in lungs of infected Mice after an 8-day drug treatment; Dose is 300 mg/kg; type: functional, Lung
In short: (§1)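 C57BL/6 interferon-γ gene-depleted (GKO) mice infected by low-dose aerosol. Eight daily treatments started 18 days postinfection. At day 28, lung and spleen homogenates serially diluted onto Middlebrook 7H11 agar and incubated 4 weeks at 37 °C. CFU log-transformed and reported ±SEM; one-way Dunnett multiple-comparison ANOVA, significance at 95% confidence.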

[3] = target: UDP-galactopyranose mutase (Mycobacterium tuberculosis, UniProt P9WIQ1); test: Inhibition of Mycobacterium tuberculosis UDP-galactose mutase expressed in Escherichia coli UDP-6 [3H]- Galf; parameters: species or system H37Rv
In short: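 Reverse-direction radiometric Glf assay on crude soluble enzyme extract, preactivated 30 min at 37 °C in 25 mM MOPS with NADH and FAD. Each 25 µL well held MOPS pH 7.2, MgCl2, NADH, FAD, 2.3 µg protein, 20 pmol UDP-6-[3H]Galf and 1 µL DMSO. Inhibitors at 100-6.3 µM; reaction 5-20 min. Conversion read by HPLC or periodate filter-plate counting; IC50 calculated.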

[4] = system: Mycobacterium tuberculosis; test: Viable Mycobacterium tuberculosis in spleen of infected Mice after an 8-day drug treatment; Dose is 300 mg/kg; type: functional; in short: as §1
[5] = The protein binding is expressed as percent bound as determined by VolSurf; type: ADME; conditions: read-out: Protein binding (converted)
Vero = test: Selectivity is the ratio of cytotoxicity compared to TBMIC; type: functional
In short: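 Ratio of VERO cell toxicity IC50 to M. tuberculosis H37Ra MIC. VERO monolayers were exposed to 3-fold compound dilutions for 72 h, and viability was read by tetrazolium reduction at 490 nm, with untreated and SDS-lysed cells as 0% and 100%. MIC was by microbroth dilution in 7H9 (OD650 0.01 inoculum), 37 °C for 8 days, with visual 90% growth inhibition.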

[6] = system: Mycobacterium tuberculosis; test: Viable Mycobacterium tuberculosis in spleen of infected Mice after an 8-day drug treatment; Dose is 25 mg/kg; type: functional; in short: as §1
[7] = system: Mycobacterium tuberculosis; test: Viable Mycobacterium tuberculosis in lungs of infected Mice after an 8-day drug treatment; Dose is 25 mg/kg; type: functional, Lung; in short: as §1
[8] = system: Mycobacterium tuberculosis; test: Viable Mycobacterium tuberculosis in lungs of infected Mice after an 8-day drug treatment; Dose is 150 mg/kg; type: functional, Lung; in short: as §1
[9] = system: Mycobacterium tuberculosis; test: Viable Mycobacterium tuberculosis in spleen of infected Mice after an 8-day drug treatment; Dose is 150 mg/kg; type: functional; in short: as §1

Chain of UDP-galactopyranose mutase (P9WIQ1 whole entry): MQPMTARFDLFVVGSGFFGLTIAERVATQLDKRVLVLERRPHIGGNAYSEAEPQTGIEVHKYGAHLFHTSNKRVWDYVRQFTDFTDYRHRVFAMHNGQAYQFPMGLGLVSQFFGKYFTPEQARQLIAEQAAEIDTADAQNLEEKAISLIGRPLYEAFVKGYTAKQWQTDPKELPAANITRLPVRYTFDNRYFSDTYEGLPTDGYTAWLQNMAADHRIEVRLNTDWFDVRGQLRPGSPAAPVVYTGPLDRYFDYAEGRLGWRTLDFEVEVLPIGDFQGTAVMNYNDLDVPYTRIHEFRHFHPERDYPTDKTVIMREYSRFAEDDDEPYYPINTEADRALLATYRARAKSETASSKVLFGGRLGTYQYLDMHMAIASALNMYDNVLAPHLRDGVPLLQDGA

Row | Structure (SMILES) | TBMIC [1] | Activity [2] | IC50 [3] | Activity [4] | fraction unbound [5] | Selectivity index (Vero) | Activity [6] | Activity [7] | Activity [8] | Activity [9]
1 | COc1ccc(CNC(=O)c2ccc([N+](=O)[O-])o2)cc1OC | 0.2 µg/mL | 6.5 log CFU | 75.1 µM | 6 log CFU | 0.363 | 90.9 |  |  |  | 
2 | COc1cccc(CNC(=O)c2ccc([N+](=O)[O-])o2)c1OC | 1.2 µg/mL |  | 464 µM |  | 0.356 |  |  |  |  | 
3 | O=C(NCc1ccccn1)c1ccc([N+](=O)[O-])o1 | 0.8 µg/mL |  | 481 µM |  | 0.427 |  |  |  |  | 
4 | O=C(Nc1cnccn1)c1ccc([N+](=O)[O-])o1 | 6.25 µg/mL |  | 692 µM |  | 0.528 |  |  |  |  | 
5 | COc1ccc(CCNC(=O)c2ccc([N+](=O)[O-])o2)cc1 | 0.8 µg/mL |  | 58.6 µM |  | 0.288 | 25.6 |  |  |  | 
6 | O=C(c1ccc([N+](=O)[O-])o1)N1CCc2ccccc21 | 0.8 µg/mL |  |  |  | 0.25 | 9.9 |  |  |  | 
7 | O=C(NC1CCc2ccccc21)c1ccc([N+](=O)[O-])o1 (configuration not stated) | 3.1 µg/mL |  | 264 µM |  | 0.23 | 3.3 |  |  |  | 
8 | O=C(Nc1cccc(O)c1)c1ccc([N+](=O)[O-])o1 | 1.6 µg/mL |  | 314 µM |  | 0.391 | 7.8 |  |  |  | 
9 | COc1ccccc1CNC(=O)c1ccc([N+](=O)[O-])o1 | 1.6 µg/mL |  | 358 µM |  | 0.335 |  |  |  |  | 
10 | COc1ccc(CCNC(=O)c2ccc([N+](=O)[O-])o2)cc1OC | 0.4 µg/mL |  | 165 µM |  | 0.303 | 68.6 |  |  |  | 
11 | NNC(=O)c1ccncc1 [ISONIAZID] |  |  |  |  |  |  | 3.2 log CFU | 5.5 log CFU |  | 
12 | CN(C(=O)c1ccc([N+](=O)[O-])o1)c1ccccc1 | 3.12 µg/mL |  | 260 µM |  | 0.332 | 7.6 |  |  |  | 
13 | COc1ccc(N(C)C(=O)c2ccc([N+](=O)[O-])o2)cc1 | 6.25 µg/mL |  | 500 µM |  | 0.395 | 4 |  |  |  | 
14 | O=C(Nc1cccc(Br)c1)c1ccc([N+](=O)[O-])o1 | 0.6 µg/mL |  | 35.4 µM |  | 0.311 | 9.6 |  |  |  | 
15 | O=C(Nc1cccnc1)c1ccc([N+](=O)[O-])o1 | 6.25 µg/mL |  | 206 µM |  | 0.447 | 2.1 |  |  |  | 
16 | O=C(Nc1cccc(Cl)c1)c1ccc([N+](=O)[O-])o1 | 0.8 µg/mL | 8.3 log CFU | 56.3 µM | 7.3 log CFU |  | 8.6 |  |  |  | 
17 | COc1ccc(CNC(=O)c2ccc([N+](=O)[O-])o2)c(OC)c1 | 0.4 µg/mL |  | 111 µM |  | 0.409 | 13.5 |  |  |  | 
18 | COc1cccc(NC(=O)c2ccc([N+](=O)[O-])o2)c1 | 0.8 µg/mL |  | 160 µM |  | 0.364 | 23.3 |  |  | 8 log CFU | 7.2 log CFU
19 | O=C(NCCc1ccccc1)c1ccc([N+](=O)[O-])o1 | 1.6 µg/mL |  | 315 µM |  | 0.246 | 15.7 |  |  |  | 
20 | C[C@H](NC(=O)c1ccc([N+](=O)[O-])o1)c1ccccc1 | 1.6 µg/mL |  | 146 µM |  | 0.259 | 16 |  |  |  | 
21 | COc1ccc(CNC(=O)c2ccc([N+](=O)[O-])o2)cc1 | 0.1 µg/mL |  | 416 µM |  | 0.347 | 163.6 |  |  |  | 

Row | Structure (SMILES) | TBMIC [1] | Activity [2] | IC50 [3] | Activity [4] | fraction unbound [5] | Selectivity index (Vero) | Activity [6] | Activity [7] | Activity [8] | Activity [9]
22 | O=C(NCc1ccccc1Cl)c1ccc([N+](=O)[O-])o1 | 1.6 µg/mL |  | 53.4 µM |  | 0.313 | 7.3 |  |  |  | 
23 | O=C(NC1CCCc2ccccc21)c1ccc([N+](=O)[O-])o1 (configuration not stated) |  |  | 112 µM |  |  |  |  |  |  | 
24 | COc1cc(CNC(=O)c2ccc([N+](=O)[O-])o2)cc(OC)c1OC | 0.8 µg/mL |  | 184 µM |  | 0.344 | 29.5 |  |  |  | 
25 | O=C(Nc1ccccn1)c1ccc([N+](=O)[O-])o1 | 3.12 µg/mL |  | 227 µM |  | 0.438 | 3.5 |  |  |  | 
26 | O=C(Nc1cccc(F)c1)c1ccc([N+](=O)[O-])o1 | 0.8 µg/mL | 8.4 log CFU | 112 µM | 7 log CFU | 0.334 | 11.6 |  |  |  | 
27 | O=C(Nc1cc[nH]n1)c1ccc([N+](=O)[O-])o1 | 6.25 µg/mL |  | 729 µM |  | 0.513 | 1.2 |  |  |  | 
28 | COc1cccc(NC(=O)c2ccc(S(=O)(=O)c3ccccc3)o2)c1 | 6.25 µg/mL |  | 64.4 µM |  | 0.485 | 4.1 |  |  |  | 
29 | N#Cc1ccc(NC(=O)c2ccc([N+](=O)[O-])o2)cc1 | 0.8 µg/mL |  | 393 µM |  | 0.249 | 4.4 |  |  |  | 
30 | COc1cccc2sc(NC(=O)c3ccc([N+](=O)[O-])o3)nc12 | 1.6 µg/mL |  | 210 µM |  | 0.257 |  |  |  |  | 
31 | COc1cc(NC(=O)c2ccc([N+](=O)[O-])o2)ncn1 | 1.6 µg/mL |  |  |  | 0.469 |  |  |  |  | 
32 | C[C@@H](NC(=O)c1ccc([N+](=O)[O-])o1)c1ccccc1 | 3.1 µg/mL |  | 150 µM |  | 0.289 | 7.6 |  |  |  | 
33 | O=C(Nc1cccc(OCc2ccccc2)c1)c1ccc([N+](=O)[O-])o1 | 12.5 µg/mL |  | 82.8 µM |  | 0.13 |  |  |  |  | 
34 | O=C(Nc1ccccc1)c1ccc([N+](=O)[O-])o1 | 0.8 µg/mL |  | 94.7 µM |  | 0.325 | 2.7 |  |  |  | 
35 | O=C(Nc1ccncc1)c1ccc([N+](=O)[O-])o1 | 3.12 µg/mL |  | 184 µM |  | 0.446 | 2.2 |  |  |  | 
36 | COc1cccc(NC(=O)c2ccc([S+]([O-])c3ccccc3)o2)c1 (configuration not stated) | 6.25 µg/mL |  |  |  | 0.39 | 10.4 |  |  |  | 
37 | O=C(NCc1ccco1)c1ccc([N+](=O)[O-])o1 | 6.25 µg/mL |  | 246 µM |  | 0.38 | 0.7 |  |  |  | 
38 | O=C(NC12CC3CC(CC(C3)C1)C2)c1ccc([N+](=O)[O-])o1 | 3.1 µg/mL |  | 169 µM |  |  |  |  |  |  | 
39 | O=C(NC1CCCCC1)c1ccc([N+](=O)[O-])o1 | 3.1 µg/mL |  | 281 µM |  | 0.352 | 2.9 |  |  |  | 
40 | Cc1ncc([N+](=O)[O-])n1CCO [METRONIDAZOLE] |  |  |  |  |  |  |  |  | 8.5 log CFU | 6.9 log CFU
41 | COc1ccc(NC(=O)c2ccc([N+](=O)[O-])o2)cc1 | 0.4 µg/mL |  | 160 µM |  | 0.369 | 53.6 |  |  |  | 
